Measurements pooled from the literature.
Lines come from different studies, so protocols differ.
Cell line: DU-145
Observed: cell growth or viability

COc1ccc(C(=O)/C=C/c2ccc(Cl)c(Cl)c2)cc1S(N)(=O)=O gave a GI50 of 3.5 µM (SRB; 48 h).
CCc1cc(CN2CCc3cc(OS(N)(=O)=O)c(OC)cc3C2)cc(CC)c1CC has a GI50 of 1.8 µM (WST-1; 96 h).
COc1cc2c(cc1O)CCN(Cc1cc(OC)c(OC)c(OC)c1)C2 gave a GI50 of 0.65 µM (WST-1; 96 h).
CCc1cc(CN2CCc3cc(O)c(OC)cc3C2)cc(CC)c1CC gave a GI50 of 63 µM (WST-1; 96 h).
COc1ccc(-c2ccc(-c3ccc(C(=N)N)nc3)s2)cc1Cl gave a GI50 of 1.77 µM.
COc1ccc(C(=O)/C=C/c2cccc(Br)c2)cc1S(N)(=O)=O gave a GI50 of 3.6 µM (SRB; 48 h).
CCOc1cc(CN2CCc3cc(OS(N)(=O)=O)c(OC)cc3C2)cc(OCC)c1OCC has a GI50 of 8.5 µM (WST-1; 96 h).
COc1cc2c(cc1O)CCN(C(=O)c1cc(OC)c(OC)c(OC)c1)C2 has a GI50 of 0.921 µM (WST-1; 96 h).
For COc1ccc(-c2ccc(-c3ccc(C(=N)N)nc3)s2)cc1, the GI50 was 1.77 µM.
With COc1ccc(OC)c(CN2CCc3cc(OS(N)(=O)=O)c(OC)cc3C2)c1 the GI50 was 2.61 µM (WST-1; 96 h).
COc1ccccc1/C=C/C(=O)c1ccc(OC)c(S(N)(=O)=O)c1 gave a GI50 of 3.2 µM (SRB; 48 h).
With Cc1cc(C)n(C(=S)[S][Au][PH](CCCCCC[PH]([Au][S]C(=S)n2nc(C)cc2C)(c2ccccc2)c2ccccc2)(c2ccccc2)c2ccccc2)n1 the GI50 was 0.633 µM.
With COc1cc2c(cc1OS(N)(=O)=O)CCN(Cc1cccc(C(C)=O)c1)C2 the GI50 was 1.85 µM (WST-1; 96 h).
For COc1ccc(C(=O)/C=C/c2cccc(Cl)c2)cc1S(N)(=O)=O, the GI50 was 3.6 µM (SRB; 48 h).
The GI50 of COc1cccc(S(=O)(=O)N2CCc3cc(OS(N)(=O)=O)c(OC)cc3C2)c1 is reported as 56.7 µM (WST-1; 96 h).
COc1cc2c(cc1OS(N)(=O)=O)CCN(Cc1cc(Cl)c(OC)c(OC)c1)C2 has a GI50 of 0.04 µM (WST-1; 96 h).
With COc1ccc(C(=O)/C=C/c2ccccc2Br)cc1S(N)(=O)=O the GI50 was 3.3 µM (SRB; 48 h).
COc1cc2c(cc1O)CCN(Cc1cccc(OC)c1OC)C2 gave a GI50 of greater than 100 µM (WST-1; 96 h).
With COc1cc2c(cc1O)CCN(Cc1cc(Br)c(OC)c(OC)c1)C2 the GI50 was 0.3 µM (WST-1; 96 h).
